The values below come from ChEMBL document CHEMBL1126593, “Inactivation of monoamine oxidase B by analogues of the anticonvulsant agent milacemide (2-(n-pentylamino)acetamide)” (J Med Chem, 1993).

Data set [1] in a line: Ratio of Kinetic constant (Kcat) / Inactivation constant (Kinact) of the MAO B; Inactive. The gist of the method: (§1)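 Turnover from H2O2 release: bovine MAO B with amine at several concentrations in 100 mM Tris-HCl pH 9.00, 25 °C, 90 s (1–2 min for some); leuco crystal violet/horseradish peroxidase in acetate pH 4.5 added, A596 converted via extinction coefficient. Km and kcat from Hanes plots; ratio is kcat over kinact from time-dependent inactivation.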

Data set [2] addresses T1, Amine oxidase [flavin-containing] B (Bos taurus, UniProt P56560).
T1 sequence (P56560 whole entry): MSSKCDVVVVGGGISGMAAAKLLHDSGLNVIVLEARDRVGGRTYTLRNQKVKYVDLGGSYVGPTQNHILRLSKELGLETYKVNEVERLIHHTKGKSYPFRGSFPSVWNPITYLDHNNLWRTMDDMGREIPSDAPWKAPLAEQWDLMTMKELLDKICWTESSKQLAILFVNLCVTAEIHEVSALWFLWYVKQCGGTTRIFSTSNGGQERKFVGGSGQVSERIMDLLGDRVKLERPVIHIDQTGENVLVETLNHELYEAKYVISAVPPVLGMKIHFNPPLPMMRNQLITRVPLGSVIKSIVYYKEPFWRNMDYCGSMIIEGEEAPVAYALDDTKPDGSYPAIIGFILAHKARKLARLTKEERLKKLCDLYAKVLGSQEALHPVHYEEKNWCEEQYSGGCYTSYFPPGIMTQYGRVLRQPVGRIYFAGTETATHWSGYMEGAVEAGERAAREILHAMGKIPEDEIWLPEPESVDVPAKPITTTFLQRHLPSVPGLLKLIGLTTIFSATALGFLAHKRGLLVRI
The data set can be described thus: Kinetic constant was calculated by inhibition of monoamino oxidase B (MAO B); Inactive. Summed up: (§2)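 Bovine liver MAO B (isolated by published method), 25 °C, 100 mM Tris-HCl pH 9.00. Enzyme incubated with several inactivator concentrations; aliquots withdrawn periodically and residual activity read by benzylamine oxidation (OD change at 250 nm). Irreversibility tested by 24 h dialysis against Tris-HCl pH 9.0.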

In data set [3] the target is T1, Amine oxidase [flavin-containing] B. The data set can be described thus: Kinetic constant (KI) was calculated by inhibition of monoamino oxidase B (MAO B); Inactive. The gist of the method: as §2
The target is the same in data set [4]. The data set can be described thus: Kinetic constant was calculated by inhibition of monoamino oxidase B (MAO B). Summed up:
as §2

Data set [5] can be described thus: Ratio is Kinetic constant (Kcat) / Inactivation constant (Kinact) of the MAO B. Summed up: as §1
For data set [6], the target named is T1, Amine oxidase [flavin-containing] B. In words: Kinetic constant (KI) was calculated by inhibition of monoamino oxidase B (MAO B). The gist of the method: as §2
A short description of data set [7]: Ratio of Kinetic constant (Kcat) / Inactivation constant (Kinact) of the MAO B. The gist of the method:
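Bovine MAO B. For kcat, the enzyme was incubated for 1–2 min at 25 °C with several substrate concentrations in 100 mM Tris-HCl, pH 9.00. H2O2 was read as A596 after leuco crystal violet, peroxidase and pH 4.5 acetate were added, and kcat was taken from Hanes plots. For kinact, enzyme was incubated with varied inactivator concentrations (Tris-HCl, pH 9.00, 25 °C), and aliquots were assayed periodically.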

The structures appear in SMILES notation.

For the compound `CCCCCNCC(=O)O`, the Ratio entry in data set [1] was “Not Active”. For the same compound, the Ki result in data set [2] and in data set [3] was “Not Active” throughout.
Take `CCCCCNCC#N`: the Ki in data set [4] was 4.94 mM; in data set [6] it was 14 mM. In addition, the Ratio in data set [5] is given as 3394.
Turning to `CCCCCNCC(=O)OCC`, in data set [7], the Ratio is 4435. Moreover, the Ki in data set [4] was 2 mM; in data set [6] it was 14.2 mM.
As for `CCCCCNCC(N)=O` [MILACEMIDE], in data set [7], the Ratio stood at 26289. The Ki in data set [4] was 1.08 mM; in data set [6], 0.94 mM.
Turning to `CCCCCNCCC#N`, the Ki in data set [4] is 4.94 mM; in data set [6] it was 5.79 mM. Further, the Ratio in data set [5] is given as 9091.

A word on the Ki: it is the dissociation constant of the complex between target and ligand, obtained from inhibition or displacement.
